Measurements of several laboratories.
Each line is one published result; the experiments were not run side by side.
Melanocortin receptor 3: Melanocortin receptor 3 (Mus musculus, UniProt P33033)
ADORA2B: Adenosine receptor A2b (ADORA2B, Homo sapiens, UniProt P29275)

CSCC[C@H](N)C(=O)NCC(=O)N[C@@H](Cc1c[nH]cn1)C(=O)N[C@@H](Cc1ccccc1)C(=O)N[C@@H](CCCNC(=N)N)C(=O)N[C@@H](Cc1c[nH]c2ccccc12)C(=O)N[C@@H](CC(=O)O)C(=O)N[C@@H](CCCNC(=N)N)C(=O)N[C@@H](Cc1ccccc1)C(=O)NCC(=O)O — EC50 (Melanocortin receptor 3; reporter gene, agonist): 260 nM
COCCOc1ccc(N2CCN(CCn3ncc4c3nc(N)n3nc(-c5ccco5)nc43)CC2)cc1 — Ki (ADORA2B; ligand displacement, radioligand; cell membranes): > 1000 nM
CCCCN1CCC(COC(=O)c2ccc(N)c(OC)c2)CC1 — Ki (5-hydroxytryptamine receptor 4 (HTR4, Homo sapiens, UniProt Q13639); ligand displacement, radioligand): 1.1 nM
Cc1ncsc1-c1ccc(CNC(=O)[C@@H]2C[C@@H](O)CN2C(=O)[C@@H](NC(=O)C2(F)CC2)C(C)(C)C)c(OCCOCCOCCN2CCN(c3cc(-c4ccccc4O)nnc3N)CC2)c1 — Kd (Protein polybromo-1, bromodomain (PBRM1, Homo sapiens, UniProt Q86U86); binding, SPR): 2700 nM
CC#CC(=O)N1CC[C@@H](n2cc(-c3ccc(Oc4c(F)cccc4F)cc3)c3c(N)n[nH]c(=O)c32)C1 — Kd (Tyrosine-protein kinase Tec (TEC, Homo sapiens, UniProt P42680); binding, competition with immobilised ligand): 4 nM
N=C(N)NCCC[C@H](NC(=O)[C@H](CC(=O)O)NC(=O)[C@H](Cc1c[nH]c2ccccc12)NC(=O)[C@H](CCCNC(=N)N)NC(=O)[C@H](Cc1ccccc1)NC(=O)[C@@H](N)Cc1c[nH]cn1)C(=O)N[C@@H](Cc1ccccc1)C(=O)NCC(=O)O — EC50 (Melanocortin receptor 3; reporter gene, agonist): 2670 nM
CCNC(=O)[C@H]1O[C@@H](n2cnc3c(N)nc(NN=CC4CCC=CO4)nc32)[C@H](O)[C@@H]1O (some centres unmarked) — EC50 (ADORA2B; GTPγS binding, agonist; cell membranes): 17400 nM
CSCC[C@H](NC(=O)[C@@H](N)Cc1ccc(O)cc1)C(=O)N[C@@H](Cc1c[nH]cn1)C(=O)N[C@@H](Cc1ccccc1)C(=O)N[C@@H](CCCNC(=N)N)C(=O)N[C@@H](Cc1c[nH]c2ccccc12)C(=O)N[C@@H](Cc1ccccc1)C(=O)O — EC50 (Melanocortin receptor 3; reporter gene, agonist): 10400 nM
CCCCCCN1CCCn2c1nc1c2c(=O)n(C)c(=O)n1C — Ki (ADORA2B; ligand displacement, radioligand; cell membranes): > 10000 nM
CCCCCCCCCCCCC/C=C/[C@@H](O)[C@@H](N)COP(=O)(O)O — Kd (Potassium channel subfamily K member 2 (KCNK2, Homo sapiens, UniProt O95069); binding, BRET): > 500000 nM
CCCCN1CCCn2c1nc1c2c(=O)n(CCC)c(=O)n1CCC — Ki (ADORA2B; ligand displacement, radioligand; cell membranes): 1320 nM
CC(=O)N[C@H](C(=O)N1C[C@H](O)C[C@H]1C(=O)NCc1ccc(-c2scnc2C)cc1)C(C)(C)SCCCCCCNC(=O)C[C@@H]1N=C(c2ccc(Cl)cc2)c2c(sc(C)c2C)-n2c(C)nnc21 — Kd (Bromodomain-containing protein 2, BD1 (BRD2, Homo sapiens, UniProt P25440); binding, ITC): 111 nM
C=CN1CCCn2c1nc1c2c(=O)n(C)c(=O)n1C — Ki (ADORA2B; ligand displacement, radioligand; cell membranes): > 10000 nM
N=C(N)NCCC[C@H](NC(=O)[C@H](CC(=O)O)NC(=O)[C@H](Cc1c[nH]c2ccccc12)NC(=O)[C@@H](N)CCCNC(=N)N)C(=O)N[C@@H](Cc1ccccc1)C(=O)NCC(=O)O — EC50 (Melanocortin receptor 3; reporter gene, agonist): > 100000 nM
